ChEMBL document CHEMBL4184124, “Progress in antischistosomal N,N'-diaryl urea SAR” (Bioorg Med Chem Lett, 2018)
In brackets after ≈: the same amount, converted by molar mass. Activity calls are given as the source filed them. The rule behind the calls is not given here.

Key:
[1] = Kinetic solubility of the compound in phosphate buffer at pH 6.5 by nephelometric method; assay type: physicochemical; conditions: read-out: Kinetic_solubility
Method in brief: (§1)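 DMSO stocks spiked into pH 6.5 phosphate buffer or 0.01 M HCl (approx. pH 2.0); nephelometry gave a solubility concentration range.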

[2] = Kinetic solubility of the compound in 0.01M HCl at pH 2 by nephelometric method; assay type: physicochemical; conditions: read-out: Kinetic_solubility; method in brief: as §1
[3] = Intrinsic clearance in human liver microsomes assessed per mg protein after 60 mins in presence of NADPH generating system; assay type: ADME, microsome; conditions: 1 h
[4] = Intrinsic clearance in mouse liver microsomes assessed per mg protein after 60 mins in presence of NADPH generating system; assay type: ADME, microsome; conditions: 1 h
Schistosoma mansoni [5] = test: Antischistosomal activity against newly transformed stage of Schistosoma mansoni measured after 72 hrs by microscopic analysis; assay type: functional, organism-based
Method in brief: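 Newly transformed schistosomula were first screened at 10 µM; compounds that killed them were then run as a concentration titration to derive IC50 values.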

Schistosoma mansoni [6] = test: Antischistosomal activity against adult stage of Schistosoma mansoni measured after 72 hrs by microscopic analysis; assay type: functional, organism-based
Schistosoma mansoni [7] = test: Antischistosomal activity against newly transformed stage of Schistosoma mansoni assessed as parasite death at 10 uM; assay type: functional, organism-based
Method in brief: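 Newly transformed schistosomula exposed at 10 µM as a screen for killing; active compounds then titrated to give IC50.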

HFF = test: Cytotoxicity against HFF; assay type: cell-based; conditions: Homo sapiens
U2OS = test: Cytotoxicity against human U2OS cells; assay type: cell-based
HEK293 = test: Cytotoxicity against HEK293 cells; assay type: cell-based; conditions: Homo sapiens
[8] = Cytotoxicity against human HC04 cells; assay type: cell-based
[9] = Plasma concentration in Swiss mouse at 100 mg/kg, po administered as single dose via gavage measured up to 48 hrs by LC-MS analysis; assay type: ADME, organism-based
Method in brief: (§2)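 Single 100 mg/kg oral dose given to non-infected male Swiss outbred mice; plasma sampled over 48 h post-dose; n=2 mice per time point, mean values. AUC taken to last measured concentration.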

[10] = Cmax in Swiss mouse at 100 mg/kg, po administered as single dose via gavage by LC-MS analysis; assay type: ADME, organism-based; set-up: dose 100 mg/kg, route oral; conditions: in vivo; method in brief: as §2
[11] = Half-life in Swiss mouse at 100 mg/kg, po administered as single dose via gavage by LC-MS analysis; assay type: ADME, organism-based; conditions: in vivo; method in brief: as §2
[12] = AUC (0 to last) in Swiss mouse at 100 mg/kg, po administered as single dose via gavage by LC-MS analysis; assay type: ADME, organism-based; set-up: dose 100 mg/kg, time 0 - last, route oral; conditions: in vivo; method in brief: as §2
Schistosoma mansoni [13] = test: Antischistosomal activity against Schistosoma mansoni cercariae infected in NMRI mouse assessed as reduction in worm burden at 100 mg/kg, po administered as single dose via gavage measured after 21 days relative to control; assay type: functional; set-up: scale not given: the % may be the effect or the level left
Method in brief: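 Infected mice given a single 100 mg/kg oral dose; efficacy read as worm burden reduction (%).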

[14] = Octanol-[…] partition coefficient, log D of the compound at pH 7.4 by RP-HPLC method
[15] = Drug uptake in Swiss mouse plasma at 100 mg/kg, po administered as single dose via gavage measured after 4 to 48 hrs by LC-MS analysis; assay type: ADME, organism-based; conditions: in vivo; method in brief: as §2
[16] = Tmax in Swiss mouse at 100 mg/kg, po administered as single dose via gavage by LC-MS analysis; assay type: ADME, organism-based; conditions: in vivo; method in brief: as §2
Schistosoma mansoni [17] = test: Antischistosomal activity against Schistosoma mansoni cercariae infected in NMRI mouse assessed as reduction in worm burden at 80 mg/kg, po administered as four consecutive dose via gavage measured after 21 days relative to control; assay type: functional; set-up: scale not given: the % may be the effect or the level left
Method in brief: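 Infected mice given four consecutive 80 mg/kg oral doses; efficacy read as worm burden reduction (%).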

O=C(Nc1ccc2c(c1)OC(F)(F)O2)Nc1ccc2c(c1)OC(F)(F)O2
solubility kinetic [1]: < 1.6 µg/mL | solubility kinetic [2]: < 1.6 µg/mL | CLH [3]: < 7 µL/min/mg | CLH [4]: 12 µL/min/mg | IC50 (Schistosoma mansoni [5]): 0.26 µM | IC50 (Schistosoma mansoni [6]): 0.49 µM | Activity (Schistosoma mansoni [7]): Active | IC50 (HFF): 79 µM | IC50 (U2OS): > 100 µM | IC50 (HEK293): > 100 µM | IC50 [8]: > 100 µM | concentration at 48 h [9]: > 5 µM | Cmax [10]: 25 µM | half-life [11]: 13 h | AUC(0-t) [12]: 679 µM·h | Activity (Schistosoma mansoni [13]): 0% | chromatographic logD [14]: 4.4

O=C(Nc1ccc(F)c(C(F)(F)F)c1)Nc1ccccn1
solubility kinetic [1]: < 1.6 µg/mL | solubility kinetic [2]: 1.6 to 3.1 µg/mL (≈ 5.35 to 10.4 µM) | CLH [3]: 188 µL/min/mg | CLH [4]: 705 µL/min/mg | chromatographic logD [14]: 3.7

Cc1cc(NC(=O)Nc2ccc(F)c(C(F)(F)F)c2)on1
solubility kinetic [1]: 6.3 to 12.5 µg/mL (≈ 20.8 to 41.2 µM) | solubility kinetic [2]: 12.5 to 25 µg/mL (≈ 41.2 to 82.4 µM) | CLH [3]: 73 µL/min/mg | CLH [4]: 108 µL/min/mg | chromatographic logD [14]: 3.2

O=C(Nc1ccc(F)c(C(F)(F)F)c1)Nc1cnccn1
solubility kinetic [1]: < 1.6 µg/mL | solubility kinetic [2]: 1.6 to 3.1 µg/mL (≈ 5.33 to 10.3 µM) | CLH [3]: 210 µL/min/mg | CLH [4]: 160 µL/min/mg | chromatographic logD [14]: 3

O=C(Nc1ccncc1)Nc1ccc(F)c(C(F)(F)F)c1
solubility kinetic [1]: 6.3 to 12.5 µg/mL (≈ 21.1 to 41.8 µM) | solubility kinetic [2]: 6.3 to 12.5 µg/mL (≈ 21.1 to 41.8 µM) | CLH [3]: 12 µL/min/mg | CLH [4]: 37 µL/min/mg | IC50 (Schistosoma mansoni [5]): 5.6 µM | IC50 (Schistosoma mansoni [6]): > 10 µM | Activity (Schistosoma mansoni [7]): Active | chromatographic logD [14]: 3.2

O=C(Nc1ccnc(C(F)(F)F)c1)Nc1ccc(F)c(C(F)(F)F)c1
solubility kinetic [1]: 3.1 to 6.3 µg/mL (≈ 8.44 to 17.2 µM) | solubility kinetic [2]: 3.1 to 6.3 µg/mL (≈ 8.44 to 17.2 µM) | CLH [3]: < 7 µL/min/mg | CLH [4]: < 7 µL/min/mg | IC50 (Schistosoma mansoni [5]): 0.74 µM | IC50 (Schistosoma mansoni [6]): 0.66 µM | Activity (Schistosoma mansoni [7]): Active | IC50 (HFF): 71 µM | IC50 (U2OS): > 100 µM | IC50 (HEK293): > 100 µM | IC50 [8]: > 100 µM | Drug uptake [15]: Active | Cmax [10]: 56 µM | Tmax [16]: 7.5 h | half-life [11]: 18 h | AUC(0-t) [12]: 1490 µM·h | Activity (Schistosoma mansoni [13]): 50% | Activity (Schistosoma mansoni [17]): 53% | chromatographic logD [14]: 3.8

O=C(Nc1cccc(C(=O)O)c1)Nc1ccc(F)c(C(F)(F)F)c1
solubility kinetic [1]: 12.5 to 25 µg/mL (≈ 36.5 to 73 µM) | solubility kinetic [2]: 1.6 to 3.1 µg/mL (≈ 4.67 to 9.06 µM) | CLH [3]: < 7 µL/min/mg | CLH [4]: < 7 µL/min/mg | chromatographic logD [14]: 1.6

N#Cc1ccc(NC(=O)Nc2ccc(F)c(C(F)(F)F)c2)cc1
solubility kinetic [1]: < 1.6 µg/mL | solubility kinetic [2]: < 1.6 µg/mL | CLH [3]: < 7 µL/min/mg | CLH [4]: 12 µL/min/mg | IC50 (Schistosoma mansoni [5]): 1.6 µM | IC50 (Schistosoma mansoni [6]): 0.94 µM | Activity (Schistosoma mansoni [7]): Active | IC50 (HFF): 60 µM | IC50 (U2OS): > 100 µM | IC50 (HEK293): > 100 µM | IC50 [8]: > 100 µM | Cmax [10]: 31 µM | Tmax [16]: 4 h | half-life [11]: 2.7 h | AUC(0-t) [12]: 216 µM·h | Activity (Schistosoma mansoni [13]): 37% | chromatographic logD [14]: 3.8

O=C(Nc1cnccn1)Nc1cnccn1
solubility kinetic [1]: 6.3 to 12.5 µg/mL (≈ 29.1 to 57.8 µM) | solubility kinetic [2]: 6.3 to 12.5 µg/mL (≈ 29.1 to 57.8 µM) | CLH [3]: 18 µL/min/mg | CLH [4]: 157 µL/min/mg | chromatographic logD [14]: 0.8

CC(=O)c1ccc(NC(=O)Nc2ccc(F)c(C(F)(F)F)c2)cc1
solubility kinetic [1]: < 1.6 µg/mL | solubility kinetic [2]: < 1.6 µg/mL | CLH [3]: 16 µL/min/mg | CLH [4]: 14 µL/min/mg | chromatographic logD [14]: 3.6

O=C(Nc1cccnc1)Nc1ccc(F)c(C(F)(F)F)c1
solubility kinetic [1]: 12.5 to 25 µg/mL (≈ 41.8 to 83.5 µM) | solubility kinetic [2]: 50 to 100 µg/mL (≈ 167 to 334 µM) | CLH [3]: 13 µL/min/mg | CLH [4]: 154 µL/min/mg | chromatographic logD [14]: 3
